Assay results published in ChEMBL document CHEMBL2311525, “Design, synthesis, and pharmacological properties of new heteroarylpyridine/heteroarylpyrimidine derivatives as CB(2) cannabinoid receptor partial agonists” (J Med Chem, 2013).

Experiments:
Cannabinoid receptor 2 [1] = target: T1, Cannabinoid receptor 2 (Homo sapiens, UniProt P34972); assay: Displacement of [3H]CP-55,940 from human recombinant CB2 receptor expressed in CHO cell membranes at 1 to 10000 nM after 60 mins by scintillation counting analysis
T1 sequence (P34972 whole entry): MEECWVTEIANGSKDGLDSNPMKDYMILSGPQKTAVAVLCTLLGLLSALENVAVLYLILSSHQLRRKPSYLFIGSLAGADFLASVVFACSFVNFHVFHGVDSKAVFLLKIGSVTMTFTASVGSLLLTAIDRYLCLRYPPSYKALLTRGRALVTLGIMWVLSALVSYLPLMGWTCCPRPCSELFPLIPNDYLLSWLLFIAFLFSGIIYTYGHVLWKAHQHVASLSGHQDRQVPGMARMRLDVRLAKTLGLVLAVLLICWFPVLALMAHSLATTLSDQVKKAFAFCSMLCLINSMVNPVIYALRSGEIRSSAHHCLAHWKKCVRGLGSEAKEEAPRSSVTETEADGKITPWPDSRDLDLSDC
How it was run: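 Membranes from CHO cells expressing hCB2, spun at 100000g, in 50 mM Tris-HCl with 0.5% BSA, 5 mM MgCl2 and 1 mM EDTA, pH 7.4. Incubated with 0.5 nM [3H]CP-55,940 and compound at 1 nM–10 μM for 60 min at 30 °C. Filtered on GF/C and counted. Ki by Cheng–Prusoff, n = 4.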

Cannabinoid receptor 1 [2] = target: T2, Cannabinoid receptor 1 (Homo sapiens, UniProt P21554); assay: Displacement of [3H]CP-55,940 from human recombinant CB1 receptor expressed in CHO cell membranes at 1 to 10000 nM after 90 mins by scintillation counting analysis
T2 sequence (P21554 whole entry): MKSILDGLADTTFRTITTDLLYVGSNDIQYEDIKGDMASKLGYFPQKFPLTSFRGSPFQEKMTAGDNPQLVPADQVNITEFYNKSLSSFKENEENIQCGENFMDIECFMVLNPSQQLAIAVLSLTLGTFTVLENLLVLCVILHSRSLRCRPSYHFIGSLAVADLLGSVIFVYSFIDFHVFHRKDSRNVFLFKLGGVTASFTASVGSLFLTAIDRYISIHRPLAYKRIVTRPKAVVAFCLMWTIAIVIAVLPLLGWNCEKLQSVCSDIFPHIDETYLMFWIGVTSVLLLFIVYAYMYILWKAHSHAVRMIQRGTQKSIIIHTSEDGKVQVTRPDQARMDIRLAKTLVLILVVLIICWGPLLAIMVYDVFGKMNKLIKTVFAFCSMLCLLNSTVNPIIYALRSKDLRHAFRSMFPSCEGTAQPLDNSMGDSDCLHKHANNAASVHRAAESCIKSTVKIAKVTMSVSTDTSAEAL
How it was run: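 Membranes from CHO cells expressing hCB1, spun at 100000g, in 50 mM Tris-HCl with 0.5% BSA, 5 mM MgCl2 and 2.5 mM EDTA, pH 7.4. Incubated with 0.5 nM [3H]CP-55,940 and compound at 1 nM–10 μM for 90 min at 30 °C. Filtered on GF/C and counted. Ki by Cheng–Prusoff, n = 4.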

[3] = target: T3, Cannabinoid receptor 2 (Rattus norvegicus) (UniProt Q9QZN9); assay: Displacement of [3H]CP-55,940 from Sprague-Dawley rat spleen CB2 receptor at 1 to 10000 nM by scintillation counting analysis
T3 sequence (whole entry): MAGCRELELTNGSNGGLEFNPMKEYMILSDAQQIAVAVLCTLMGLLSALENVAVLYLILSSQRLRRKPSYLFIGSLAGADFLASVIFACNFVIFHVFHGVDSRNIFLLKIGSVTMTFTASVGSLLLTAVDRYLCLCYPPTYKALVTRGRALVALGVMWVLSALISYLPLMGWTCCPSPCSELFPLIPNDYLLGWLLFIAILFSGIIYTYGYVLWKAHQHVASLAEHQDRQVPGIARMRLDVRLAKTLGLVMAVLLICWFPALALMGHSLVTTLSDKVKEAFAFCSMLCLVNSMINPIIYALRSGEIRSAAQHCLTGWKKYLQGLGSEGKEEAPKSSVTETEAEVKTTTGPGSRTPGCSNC
How it was run: (§1)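 Male Sprague-Dawley rat spleen membranes, prepared by spinning at 2000g and then 40000g, in 50 mM Tris-HCl with 1 mM EDTA, 3 mM MgCl2 and 0.5% fatty-acid-free BSA, pH 7.4. Incubated with 0.5 nM [3H]CP-55,940, 80 μg protein/100 μL and test compound at 1 nM–10 μM. Filtered on GF/C. Ki by Cheng–Prusoff, n = 4.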

[4] = target: Cannabinoid receptor 1 (Rattus norvegicus) (UniProt P20272); assay: Displacement of [3H]CP-55,940 from Sprague-Dawley rat brain CB1 receptor at 1 to 10000 nM by scintillation counting analysis
Cannabinoid receptor 1 (Rattus norvegicus), sequence (P20272 whole entry): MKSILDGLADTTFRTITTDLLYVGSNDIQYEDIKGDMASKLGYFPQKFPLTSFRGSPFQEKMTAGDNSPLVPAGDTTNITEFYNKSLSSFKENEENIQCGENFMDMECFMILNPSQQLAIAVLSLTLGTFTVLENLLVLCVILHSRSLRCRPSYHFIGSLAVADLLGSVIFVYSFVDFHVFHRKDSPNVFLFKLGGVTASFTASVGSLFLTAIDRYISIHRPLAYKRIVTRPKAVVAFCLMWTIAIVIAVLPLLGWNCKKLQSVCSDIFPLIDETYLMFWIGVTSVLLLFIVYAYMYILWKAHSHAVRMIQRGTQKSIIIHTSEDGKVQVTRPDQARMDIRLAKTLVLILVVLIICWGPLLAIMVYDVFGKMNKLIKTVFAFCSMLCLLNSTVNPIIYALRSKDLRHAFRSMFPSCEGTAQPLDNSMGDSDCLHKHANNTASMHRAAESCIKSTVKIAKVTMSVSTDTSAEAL
How it was run: as §1, with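 “rat brain” for “rat spleen”, “with 1.0” for “with 0.5”, “[3H]CP-55,940, 40” for “[3H]CP-55,940, 80”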

Cannabinoid receptor 2 [5] = target: T1, Cannabinoid receptor 2; assay: Displacement of [3H]CP-55,940 from human recombinant CB2 receptor expressed in CHO cell membranes after 60 mins by scintillation counting analysis
Cannabinoid receptor 2 [6] = target: T4, Cannabinoid receptor 2 (Rattus norvegicus, UniProt Q9QZN9); assay: Displacement of [3H]CP-55,940 from Sprague-Dawley rat spleen CB2 receptor by scintillation counting analysis
T4 sequence (Q9QZN9 whole entry): T3 sequence (whole entry)
How it was run: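 Male Sprague-Dawley rat spleen membranes, prepared by spinning at 2000g and then 40000g, in 50 mM Tris-HCl with 1 mM EDTA, 3 mM MgCl2 and 0.5% fatty-acid-free BSA, pH 7.4. Filtered on GF/C.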

Cannabinoid receptor 1 [7] = target: T2, Cannabinoid receptor 1; assay: Displacement of [3H]CP-55,940 from human recombinant CB1 receptor expressed in CHO cell membranes after 90 mins by scintillation counting analysis
Cannabinoid receptor 1 [8] = target: Cannabinoid receptor 1 (Rattus norvegicus, UniProt P20272); assay: Displacement of [3H]CP-55,940 from Sprague-Dawley rat brain CB1 receptor by scintillation counting analysis
Cannabinoid receptor 1 (Rattus norvegicus, UniProt P20272), sequence (P20272 whole entry): as above
How it was run: as §1, with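 “rat brain” for “rat spleen”, “with 1.0” for “with 0.5”, “[3H]CP-55,940, 40” for “[3H]CP-55,940, 80”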

Cannabinoid receptor 2 [9] = target: T1, Cannabinoid receptor 2; assay: Agonist activity at human CB2 receptor expressed in CHO cells assessed as forskolin-stimulated [3H]cyclic-AMP accumulation by scintillation counting analysis relative to WIN 55,212-2; type: functional, cell-based
How it was run: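 CHO cells stably expressing human CB2, 1 × 10^6 cells/assay, in buffered saline (10 mM MgCl2, 5 mM glucose, 5 mM HEPES, pH 7.4, 37 °C) with 0.5 mM Ro 20-1724. Preincubated 10 min at 37 °C, then tested with 1 μM forskolin. Stopped with cold 6% TCA and ether-extracted. cAMP read by [3H]cAMP competition binding to beef adrenal binding protein with charcoal separation.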

Cannabinoid receptor 2 [10] = target: T1, Cannabinoid receptor 2; assay: Agonist activity at human CB2 receptor expressed in CHO cells assessed as forskolin-stimulated [3H]cyclic-AMP accumulation by scintillation counting analysis; type: functional, cell-based
Homo sapiens = organism: Homo sapiens; assay: Selectivity ratio of Ki for CB1 receptor (unknown origin) to Ki for CB2 receptor (unknown origin)

## CCCCCn1cc(C(=O)Nc2ccc(OC)cc2)c(=O)c2c(C)nn(C)c21
Cannabinoid receptor 2 [1]
  inhibition: 33%
Cannabinoid receptor 1 [2]
  inhibition: 38%
[3]
  inhibition: 24%
[4]
  inhibition: 46%
Cannabinoid receptor 2 [5]
  Ki: > 10 µM
Cannabinoid receptor 2 [6]
  Ki: > 10 µM
Cannabinoid receptor 1 [7]
  Ki: > 10 µM
Cannabinoid receptor 1 [8]
  Ki: > 10 µM

## CCCCCn1cc(C(=O)NC2CCCCC2)c(=O)c2c(-c3ccccc3)nn(C)c21
Cannabinoid receptor 2 [1]
  inhibition: 1%
Cannabinoid receptor 1 [2]
  inhibition: 23%
[3]
  inhibition: 1%
[4]
  inhibition: 18%
Cannabinoid receptor 2 [5]
  Ki: > 10 µM
Cannabinoid receptor 2 [6]
  Ki: > 10 µM
Cannabinoid receptor 1 [7]
  Ki: > 10 µM
Cannabinoid receptor 1 [8]
  Ki: > 10 µM

## C=CCn1cc(C(=O)NC2CCCCC2)c(=O)c2c(C)nn(C)c21
Cannabinoid receptor 2 [9]
  Emax: 58%
Cannabinoid receptor 2 [10]
  EC50: 0.587 µM
Cannabinoid receptor 2 [1]
  inhibition: 42%
Cannabinoid receptor 1 [2]
  inhibition: 34%
[3]
  inhibition: 46%
[4]
  inhibition: 27%
Cannabinoid receptor 2 [5]
  Ki: > 10 µM
Cannabinoid receptor 2 [6]
  Ki: > 10 µM
Cannabinoid receptor 1 [7]
  Ki: > 10 µM
Cannabinoid receptor 1 [8]
  Ki: > 10 µM

## Cc1ccc(Cn2cc(C(=O)NC3CCCCC3)c(=O)c3c(C)nn(C)c32)cc1
Cannabinoid receptor 2 [1]
  inhibition: 33%
Cannabinoid receptor 1 [2]
  inhibition: 35%
[3]
  inhibition: 29%
[4]
  inhibition: 38%
Cannabinoid receptor 2 [5]
  Ki: > 10 µM
Cannabinoid receptor 2 [6]
  Ki: > 10 µM
Cannabinoid receptor 1 [7]
  Ki: > 10 µM
Cannabinoid receptor 1 [8]
  Ki: > 10 µM

## CCOCCn1cc(C(=O)NC2CCCCC2)c(=O)c2c(C)nn(C)c21
Cannabinoid receptor 2 [1]
  inhibition: 1%
Cannabinoid receptor 1 [2]
  inhibition: 14%
[3]
  inhibition: 1%
[4]
  inhibition: 10%
Cannabinoid receptor 2 [5]
  Ki: > 10 µM
Cannabinoid receptor 2 [6]
  Ki: > 10 µM
Cannabinoid receptor 1 [7]
  Ki: > 10 µM
Cannabinoid receptor 1 [8]
  Ki: > 10 µM

## CCCCCCC(C)(C)c1cc(OC)c([C@@H]2C=C(CO)[C@H]3C[C@@H]2C3(C)C)c(OC)c1
Homo sapiens
  Ratio Ki: 400

## CCCCCn1cc(C(=O)NC2CCCCCC2)c(=O)c2c(-c3ccccc3)nn(C)c21
Cannabinoid receptor 2 [1]
  inhibition: 1%
Cannabinoid receptor 1 [2]
  inhibition: 1%
[3]
  inhibition: 1%
[4]
  inhibition: 1%
Cannabinoid receptor 2 [5]
  Ki: > 10 µM
Cannabinoid receptor 2 [6]
  Ki: > 10 µM
Cannabinoid receptor 1 [7]
  Ki: > 10 µM
Cannabinoid receptor 1 [8]
  Ki: > 10 µM

## Cc1nn(C)c2c1c(=O)c(C(=O)NC1CCCCC1)cn2CCCCC#N
Cannabinoid receptor 2 [1]
  inhibition: 11%
Cannabinoid receptor 1 [2]
  inhibition: 28%
[3]
  inhibition: 5%
[4]
  inhibition: 25%
Cannabinoid receptor 2 [5]
  Ki: > 10 µM
Cannabinoid receptor 2 [6]
  Ki: > 10 µM
Cannabinoid receptor 1 [7]
  Ki: > 10 µM
Cannabinoid receptor 1 [8]
  Ki: > 10 µM

## CCCCCn1cc(C(=O)Nc2ccc(F)cc2)c(=O)c2c(C)nn(C)c21
Cannabinoid receptor 2 [1]
  inhibition: 37%
Cannabinoid receptor 1 [2]
  inhibition: 44%
[3]
  inhibition: 27%
[4]
  inhibition: 48%
Cannabinoid receptor 2 [5]
  Ki: > 10 µM
Cannabinoid receptor 2 [6]
  Ki: > 10 µM
Cannabinoid receptor 1 [7]
  Ki: > 10 µM
Cannabinoid receptor 1 [8]
  Ki: > 10 µM

## Cc1nn(C)c2c1c(=O)c(C(=O)NC1CCCCC1)cn2CCN1CCOCC1
Cannabinoid receptor 2 [1]
  inhibition: 36%
Cannabinoid receptor 1 [2]
  inhibition: 16%
[3]
  inhibition: 32%
[4]
  inhibition: 13%
Cannabinoid receptor 2 [5]
  Ki: > 10 µM
Cannabinoid receptor 2 [6]
  Ki: > 10 µM
Cannabinoid receptor 1 [7]
  Ki: > 10 µM
Cannabinoid receptor 1 [8]
  Ki: > 10 µM
